In article PMC7114209 (Antiviral Research, 2008):

Experiments:
[1] = Cell growth and viability assay; format: cell-based; settings: human, Raji cells, CC50, cytotoxic concentration that decreased cell viability to 50% of untreated cells, MTT, mean ± S.D. of three experiments
Procedure, shortened: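 Raji cells (latently EBV-infected, non-producer) kept at 4–6 × 10^5 cells/ml in RPMI 1640 with 10% FCS, penicillin and streptomycin. Cells were seeded in 96-well plates and exposed to a range of test compound concentrations for 3 days. MTT was then added for 6 h at 37 °C and solubilised in 0.04 M HCl–isopropanol. Absorbance was read at 595 nm against 655 nm. CC50 is relative to the no-drug control.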

[2] = test system: EBV DNA in P3HR-1 cells; settings: ref Lin, 2003; cited from earlier work
[3] = test system: EBV DNA in Raji cells; settings: latently infected Raji cells, not superinfected; ref Lin, 2003; cited from earlier work

CC1(C)[C@@H](O[C@H]2O[C@H](C(=O)O)[C@@H](O)[C@H](O)[C@H]2O[C@@H]2O[C@H](C(=O)O)[C@@H](O)[C@H](O)[C@H]2O)CC[C@]2(C)[C@H]3C(=O)C=C4[C@@H]5C[C@@](C)(C(=O)O)CC[C@]5(C)CC[C@@]4(C)[C@]3(C)CC[C@@H]12 [GL (18β-GL), Glycyrrhizic acid]
CC50 at 3 days [1]: 4.5 ± 0.16 mM | effect on EBV DNA [2]: no effects | effect on EBV DNA [3]: no effects
